Compound activity deposited in PubChem BioAssay by Sanford-Burnham Center for Chemical Genomics.
CCR6 antagonist: blocks CCL20-driven beta-arrestin recruitment at human CCR6. CHO-K1 CCR6 PathHunter beta-arrestin, luminescence, CCL20-stimulated. inhibition, % at 20 µM. actives 0.49% (n = 340,000). AID 493098;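 active means compounds whose inhibition of the agonist-driven luminescence signal at 20 µM reaches about 50%, limit read from the data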;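 further: cells stimulated with CCL20 at 14 nM final; plate controls were DMSO with CCL20 for no effect and DMSO without agonist for full effect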
APJ agonist: activates the human apelin receptor APJ; P35414; CHO-K1 APJ PathHunter beta-arrestin, luminescence; 0% DMSO wells, 100% apelin; activation, % at 20 µM; actives 0.11% (n = 330,000);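 active means activation more than six SD over the plate average, tested at 20 µM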;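 further: 0% = DMSO alone and 100% = apelin-13 at 10 nM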
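Assay system: CHO-K1 cells stably expressing ProLink-tagged human APJ and arrestin–beta-gal acceptor. Compound dosing: 20 µM single point, 1% DMSO. Times: 16-18 h seeding, 90 min dark compound exposure, 60 min detection. Detection: beta-gal luminescence. Evaluation: APJ–arrestin association signal. Controls: negative DMSO alone, positive Apelin-13 at 10 nM.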
EBI2 block: antagonists of human EBI2 receptor | AID 651636 | EBI2 beta-arrestin recruitment, luminescence, 7a,25-OHC stimulated | actives 0.81% (n = 360,000) | P32249 | inhibition, % at 5 µM; in the data active means inhibition above about 38%;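 further: enzyme fragment complementation signal reports receptor beta-arrestin coupling in cells; 0% = agonist plus DMSO wells and 100% = wells without agonist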
Target sequence (P32249 whole entry, looked up, the tested form may be a part): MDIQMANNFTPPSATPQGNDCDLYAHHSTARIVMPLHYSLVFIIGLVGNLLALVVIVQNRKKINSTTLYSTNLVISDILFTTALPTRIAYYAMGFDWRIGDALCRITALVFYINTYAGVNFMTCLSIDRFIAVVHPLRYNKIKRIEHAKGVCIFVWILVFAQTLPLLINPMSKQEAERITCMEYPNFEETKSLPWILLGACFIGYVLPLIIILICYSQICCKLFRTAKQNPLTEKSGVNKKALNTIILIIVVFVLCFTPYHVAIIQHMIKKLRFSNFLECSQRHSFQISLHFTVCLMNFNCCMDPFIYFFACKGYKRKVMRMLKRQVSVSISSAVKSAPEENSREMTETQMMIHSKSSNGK
CXCR6 inh: inhibitors of human CXCR6 receptor; CHO-K1 PathHunter CXCR6 beta-arrestin, luminescence; O00574; inhibition, % at 20 µM; actives 0.36% (n = 360,000); in the data active means inhibition above about 34%, passing the limit was not always enough;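 further: antagonist mode with CXCL16 agonist at 10 nM final; 0% = 10 nM CXCL16 with DMSO and 100% = unstimulated wells without agonist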
Target sequence (O00574 whole entry, looked up): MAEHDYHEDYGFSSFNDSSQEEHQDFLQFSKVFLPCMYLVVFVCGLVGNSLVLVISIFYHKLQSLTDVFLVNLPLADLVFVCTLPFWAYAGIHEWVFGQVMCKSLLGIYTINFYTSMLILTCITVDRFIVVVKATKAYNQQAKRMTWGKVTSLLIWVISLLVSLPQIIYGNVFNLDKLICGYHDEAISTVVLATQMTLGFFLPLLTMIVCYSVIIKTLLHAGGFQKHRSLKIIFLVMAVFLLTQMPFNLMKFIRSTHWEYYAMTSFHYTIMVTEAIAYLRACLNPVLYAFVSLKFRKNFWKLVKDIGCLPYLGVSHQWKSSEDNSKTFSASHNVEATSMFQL
APJ antagonist: blocks the human apelin receptor APJ. P35414. CHO-K1 APJ beta-arrestin complementation, luminescence. inhibition, % at 20 µM. actives 0.32% (n = 330,000);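 active means inhibition above about 40% at 20 µM, limit read from the data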;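 further: cells challenged with 10 nM apelin-13 agonist together with compound; plate controls were apelin-13 plus DMSO wells for no effect and DMSO wells lacking apelin-13 for full effect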
EBI2 antag conf: confirmation of human EBI2 receptor antagonists; inhibition, % at 5 µM; shares compounds with EBI2 block; EBI2 beta-arrestin luminescence, 7a,25-OHC antagonism; actives 29% (n = 2,400); AID 651997;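 active means inhibition of at least 50%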
EBI2 agonist: activates EBI2, counter-screen for EBI2 antagonists; EBI2-expressing cells, agonist mode, luminescence, 60 min; 0% vehicle, 100% 7α,25-dihydroxycholesterol control; 2,400 tested, under 10 active; activation, % at 5 µM; shares compounds with EBI2 block;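 active means activation of at least 50%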
bGal cs: beta-galactosidase inhibition counter-screen; purified beta-galactosidase, luminescent Galacton Star, 15 min; shares compounds with EBI2 block; inhibition, % at 5 µM; actives 1% (n = 2,400); AID 652176;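 active means replicate-average signal at least 3 plate SD below neutral wells, shown as high inhibition, flagging enzyme-inhibiting false positives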;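 further: 0% = DMSO wells with enzyme and 100% = wells lacking enzyme; higher means stronger loss of beta-gal luminescence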
* hit, by the source's call. Rows were chosen to be rich in hits. Some 1.5% of all compounds tested hit in one or more screens of this group.

For COc1ccccc1N1CCN(C(=O)/C=C/c2ccc3c(c2)OCO3)CC1 the results were CCR6 antagonist 9.4, APJ agonist -1.0, EBI2 block 78.4*, CXCR6 inh -6.9, APJ antagonist 3.8, EBI2 antag conf 55.6*, EBI2 agonist -0.6 and bGal cs -9.3.
CN(C)c1ccc(/C=C2/NC(=O)NC2=O)cc1 was read as CCR6 antagonist 3.9, APJ agonist -1.4, EBI2 block 6.3, CXCR6 inh 13.6 and APJ antagonist 2.7.
CC1=NC(C)(C)CC2CCC(O)C12 (stereo unspecified) was read as CCR6 antagonist 4.8, EBI2 block -5.1 and CXCR6 inh 3.5.
COc1ccc(N2CCN(C(=O)NC3CC(=O)N(c4ccc(OC)cc4)C3)CC2)cc1 (stereo unspecified) was read as CCR6 antagonist 2.8, APJ agonist -5.7, EBI2 block 46.0*, CXCR6 inh 2.0, APJ antagonist -1.3, EBI2 antag conf 18.9, EBI2 agonist -0.8 and bGal cs 3.7.
For CCCCCCSc1ccc(-c2nc3ccc(C)cn3c2NC2CCCCC2)cc1 the results were CCR6 antagonist 11.6, APJ agonist 0.2, EBI2 block 44.8*, CXCR6 inh 5.9, APJ antagonist -36.1, EBI2 antag conf 22.4, EBI2 agonist 1.6 and bGal cs 8.1.
Screening CC(NC(=O)COC(=O)c1ccc([N+](=O)[O-])o1)c1ccccc1 (stereo unspecified) returned CCR6 antagonist 1.5, APJ agonist 7.7, EBI2 block -13.9, CXCR6 inh -7.9 and APJ antagonist -15.7.
`O=C(c1cccs1)N(Cc1nc2sc3c(c2c(=O)[nH]1)CCCC3)C1CCCC1` gave CCR6 antagonist -12.7, APJ agonist 1.2, EBI2 block 0.6, CXCR6 inh 1.4 and APJ antagonist 7.3.
COc1cc2nc(CN3CCN(S(=O)(=O)c4c(F)cccc4F)CC3)[nH]c(=O)c2cc1OC was read as CCR6 antagonist 15.2, APJ agonist -0.4, EBI2 block 35.9, CXCR6 inh 0.5 and APJ antagonist 6.6.
Screening CCCC1NC(=O)c2cc3ccccc3cc2-n2c1nc1ccc(C)cc1c2=O (stereo unspecified) returned EBI2 block 57.3*, CXCR6 inh -7.5, EBI2 antag conf 43.5, EBI2 agonist 2.1 and bGal cs 7.2.
`COc1ccccc1-c1cc(NC(C)=O)c2ncc(-c3ccc(S(C)(=O)=O)cc3)n2c1` gave EBI2 block 17.6 and CXCR6 inh 3.7.
For c1ccc(-c2csc(Nc3nc(N4CCOCC4)nc(N4CCOCC4)n3)n2)cc1 the results were CCR6 antagonist -6.2, APJ agonist 4.9, EBI2 block 50.4*, CXCR6 inh -2.8, APJ antagonist 0.4, EBI2 antag conf 37.1, EBI2 agonist -1.0 and bGal cs -9.7.
For Cc1[nH]c(-c2ccc(F)cc2)cc1C(=O)N1CCN(c2cccc(Cl)c2)CC1 the results were CCR6 antagonist 0.2, APJ agonist -2.5, EBI2 block 91.0*, CXCR6 inh -4.3, APJ antagonist 9.4, EBI2 antag conf 61.0*, EBI2 agonist -2.1 and bGal cs -9.8.
For COC(=O)CN1C(=O)NC2(CCCc3ccccc32)C1=O (stereo unspecified) the results were CCR6 antagonist 2.5, APJ agonist -2.6, EBI2 block -6.3, CXCR6 inh -11.5 and APJ antagonist 10.7.
`CN(Cc1ccccc1)C(=O)c1cc2cc(F)ccc2[nH]1` gave CCR6 antagonist 9.8, APJ agonist -0.1, EBI2 block 54.6*, CXCR6 inh 5.3, APJ antagonist -1.8, EBI2 antag conf 58.2*, EBI2 agonist 0.1 and bGal cs 7.0.
COc1ccc(NCC(O)COc2ccc(C(C)(C)C)cc2)cc1 (stereo unspecified) was read as CCR6 antagonist -3.4, APJ agonist -1.7, EBI2 block 70.0*, CXCR6 inh -5.6, APJ antagonist -16.2, EBI2 antag conf 51.6*, EBI2 agonist -0.7 and bGal cs 5.1.
`COc1cccc(-c2onc3ccc(C4(C)OCCO4)cc23)c1` gave CCR6 antagonist 0.7, APJ agonist 5.2, EBI2 block 47.8*, CXCR6 inh -12.6, APJ antagonist -5.0, EBI2 antag conf 10.7, EBI2 agonist -0.2 and bGal cs 8.1.
O=C(CCc1c[nH]c2ccccc12)NCCc1ccc(Cl)cc1 was read as CCR6 antagonist 16.3, APJ agonist -2.4, EBI2 block 49.2*, CXCR6 inh -16.5, APJ antagonist -9.4, EBI2 antag conf 29.4, EBI2 agonist 0.0 and bGal cs 7.0.
`S=c1[nH]nc(-c2cc(-c3ccccc3)n[nH]2)n1/N=C/c1c(Cl)cccc1Cl` gave CCR6 antagonist 12.5, APJ agonist -0.7, EBI2 block 44.2*, CXCR6 inh 4.8, APJ antagonist -6.1, EBI2 antag conf 65.1*, EBI2 agonist -0.8 and bGal cs -0.1.
For CCOc1ccc(S(=O)(=O)N(C)c2ccc(OCC(=O)NCCc3ccc(OC)cc3)cc2)cc1 the results were CCR6 antagonist 6.1, APJ agonist -4.3, EBI2 block 55.5*, CXCR6 inh -3.6, APJ antagonist -3.7, EBI2 antag conf 34.1, EBI2 agonist 0.2 and bGal cs -1.4.
`CSc1ccc(/C=N/NC(=O)CN2CCN(Cc3ccccc3Cl)CC2)cc1` gave CCR6 antagonist 7.7, APJ agonist -0.6, EBI2 block 60.9*, CXCR6 inh -5.8, APJ antagonist 0.4, EBI2 antag conf 45.7, EBI2 agonist 0.6 and bGal cs 5.5.
O=C(COC(=O)/C=C/c1ccc(Cl)cc1)NCCN1C(=O)CSC1=O was read as CCR6 antagonist 16.5, APJ agonist -2.5, EBI2 block 45.9*, CXCR6 inh -0.2, APJ antagonist 2.8, EBI2 antag conf 46.4, EBI2 agonist 3.5 and bGal cs 5.8.
`CC(=O)Nc1cccc(-c2cc(NC=O)c3ncc(-c4cccc(C(C)=O)c4)n3c2)c1` gave EBI2 block 53.6*, CXCR6 inh 1.2, EBI2 antag conf 13.5, EBI2 agonist -0.7 and bGal cs -12.4.
`CC1(C)CC(N=C2C([N+](=O)[O-])=CC=C3C2=NC2(CCCCC2)N3O)CC(C)(C)N1` gave CCR6 antagonist 13.3, APJ agonist -1.9, EBI2 block 3.6, CXCR6 inh 6.6 and APJ antagonist -21.1.
COc1ccc(CNC(=O)C23CN(Cc4ccccc4)CC2C(c2ccc([N+](=O)[O-])cc2)=NO3)cc1 (stereo unspecified) was read as CCR6 antagonist -6.8, APJ agonist 7.5, EBI2 block -9.2, CXCR6 inh -0.3 and APJ antagonist 3.8.
